The record followed here is ChEMBL document CHEMBL1255333, “Comparison of the in vitro efficacies of moxifloxacin and amoxicillin against Listeria monocytogenes” (2008).

Activity calls are given as the source filed them.

Assay [1] relates to Listeria monocytogenes. The assay is described as follows: Antibacterial activity against extracellular Listeria monocytogenes EGDe at MIC by time-kill study. The class given is functional, organism-based. A digest of the protocol: (§1)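 EGDe inoculum of 5 x 10^8 bacteria in Mueller-Hinton broth at 37°C. Antibiotic was added at 1x, 4x, 8x or 400x MIC. Counts were done in triplicate at set times by plating serial 10-fold dilutions on BHI agar, with or without 2 µg/ml moxifloxacin, for 48 h. Results are CFU/ml, means ± SE of three experiments. Bactericidal was defined as a >3-log10 drop at 24 h.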

For assay [2], the system named is Listeria monocytogenes. The assay is described as follows: Antibacterial activity against intracellular Listeria monocytogenes EGDe infected in bone marrow-derived BALB/c mouse macrophage assessed as reduction in bacterial count at four-eitght times of MIC after 3 hrs. The class given is functional, organism-based. The method in brief:
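Bone marrow macrophages from BALB/c mice (7-8 weeks) were differentiated for 7 days in RPMI 1640 with 10% decomplemented FCS and 10% L-cell medium, at 37°C and 10% CO2. Cells at 3 x 10^5/ml were infected for 15 min at a bacteria:macrophage ratio of 10:1, washed, and preincubated for 45 min. They were then given antibiotic for up to 24 h, lysed in 0.1% Triton X-100, and plated in triplicate. Results are CFU/well, means ± SE of three experiments.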

The subject of assay [3] is Listeria monocytogenes. The assay is described as follows: Antibacterial activity against extracellular Listeria monocytogenes EGDe assessed as reduction in bacterial count at eight times of MIC after 6 hrs by time-kill study. The class given is functional. The method in brief:
as §1

In assay [4] the test system is Listeria monocytogenes. In words: Antibacterial activity against extracellular Listeria monocytogenes EGDe at four times of MIC by time-kill study. The class given is functional, organism-based. A digest of the protocol:
as §1

The subject of assay [5] is Listeria monocytogenes. In words: Antibacterial activity against extracellular Listeria monocytogenes EGDe assessed as reduction in bacterial count at four times of MIC after 6 hrs by time-kill study. The class given is functional. A digest of the protocol: as §1
Assay [6] concerns Listeria monocytogenes. In words: Antibacterial activity against intracellular Listeria monocytogenes EGDe infected in bone marrow-derived BALB/c mouse macrophage assessed as reduction in the formation of filopodium-like projections at >= MIC after 48 hrs by microscopy. The class given is functional, organism-based.
For assay [7], the system named is Listeria monocytogenes. In words: Antibacterial activity against intracellular Listeria monocytogenes EGDe infected in bone marrow-derived BALB/c mouse macrophage assessed as changes in morphology of intracellular bacteria observed to be ghostly, chained, and elongated at >= MIC after 48 hrs by microscopy. The class given is functional, organism-based.
For assay [8], the system named is Listeria monocytogenes. The assay is described as follows: Antibacterial activity against extracellular Listeria monocytogenes EGDe assessed as reduction in bacterial count at four times of MIC after 24 hrs by time-kill study. The class given is functional, organism-based. The method in brief: as §1
Assay [9] relates to Listeria monocytogenes. The assay is described as follows: Antibacterial activity against extracellular Listeria monocytogenes EGDe assessed as reduction in bacterial count at eight times of MIC after 24 hrs by time-kill study. The class given is functional, organism-based. A digest of the protocol: as §1
Assay [10] relates to Listeria monocytogenes. In words: Antibacterial activity against intracellular Listeria monocytogenes EGDe infected in bone marrow-derived BALB/c mouse macrophage assessed as prevention of bacterial release and spread of infection by preventing macrophage lysis after 24 hrs. The class given is functional, organism-based.
For assay [11], the system named is Listeria monocytogenes. The assay is described as follows: Antibacterial activity against extracellular Listeria monocytogenes EGDe at 400 times of MIC by time-kill study. The class given is functional, organism-based. A digest of the protocol:
as §1

Assay [12] deals with Listeria monocytogenes. The assay is described as follows: Antibacterial activity against intracellular Listeria monocytogenes EGDe infected in bone marrow-derived BALB/c mouse macrophage assessed as reduction in the number of infected macrophages after 3 hrs. The class given is functional, organism-based. A digest of the protocol: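 Infected BALB/c bone marrow macrophages were stained with May-Grunwald-Giemsa and examined microscopically to determine the infection rate. Observations were made at 3, 6 and 24 h of exposure to antibiotic at 1x MIC or Cmax, or with no antibiotic.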

With `COc1c(N2C[C@@H]3CCCN[C@@H]3C2)c(F)cc2c(=O)c(C(=O)O)cn(C3CC3)c12` [MOXIFLOXACIN], the result with Listeria monocytogenes [1] was inactive. The result in the assay on Listeria monocytogenes [2], with Listeria monocytogenes [4], in the assay with Listeria monocytogenes [6], with Listeria monocytogenes [7], in the assay with Listeria monocytogenes [8] and in the assay with Listeria monocytogenes [9] was Active. Moreover, the result in the assay with Listeria monocytogenes [10] was Active. Also, the log10CFU/ml in the assay on Listeria monocytogenes [3] and with Listeria monocytogenes [5] was 3 in each case.

With `CC1(C)S[C@@H]2[C@H](NC(=O)[C@H](N)c3ccc(O)cc3)C(=O)N2[C@H]1C(=O)O`, the result in the assay with Listeria monocytogenes [11] and with Listeria monocytogenes [4] was Active. Further, the outcome in the assay with Listeria monocytogenes [1], in the assay with Listeria monocytogenes [12], with Listeria monocytogenes [2], in the assay with Listeria monocytogenes [6] and with Listeria monocytogenes [10] was inactive.
